Measurements from ChEMBL document CHEMBL1770123, “SPF32629A and SPF32629B: enantioselective synthesis, determination of absolute configuration, cytotoxicity and antibacterial evaluation” (Eur J Med Chem, 2011).
Converted amounts (≈) assume the structure as drawn. The source made the active and inactive calls. No cut-off for these calls is given here.

Experiments:
Bacillus subtilis [1] = test: Antimicrobial activity against Bacillus subtilis at 500 ug/disc after 24 hrs by disc diffusion method; format: functional; settings: read-out: DIZ
Staphylococcus aureus [2] = test: Antimicrobial activity against methicillin-resistant Staphylococcus aureus strain 4 TB5G at 500 ug/disc after 24 hrs by disc diffusion method; format: functional; settings: read-out: DIZ
Procedure, shortened: (§1)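 Disc diffusion on 2.4% Mueller-Hinton agar inoculated with the strain. Paper discs 6 mm across were loaded with test compound and placed on the agar. Plates were incubated at 37 °C for 24 h. Read-out was the diameter of the inhibition zone in mm.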

A549 [3] = test: Cytotoxicity against human A549 cells assessed as cell death at 5 ug after 48 hrs by MTT assay; format: functional
Procedure, shortened: (§2)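 A549 cells were grown in DMEM with 2 mmol L-glutamine, 10% FBS, penicillin (50 IU/mL) and streptomycin, at 37 °C and 5% CO2. 1×10^4 cells/well were plated and treated 24 h later with compound diluted in medium for 48 h. Controls were DMSO-matched and untreated wells. MTT 0.4 mg/mL in PBS was added for 4 h in the dark, then DMSO for 4 h. A540 was read and reported as % live cells relative to untreated.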

Escherichia coli [4] = test: Antimicrobial activity against Escherichia coli at 1000 ug/disc after 24 hrs by disc diffusion method; format: functional; settings: read-out: DIZ
[5] = Inhibition of human elastase
Klebsiella pneumoniae [6] = test: Antimicrobial activity against Klebsiella pneumoniae at 1000 ug/disc after 24 hrs by disc diffusion method; format: functional; settings: read-out: DIZ
Salmonella typhimurium [7] = test: Antimicrobial activity against Salmonella Typhimurium at 1000 ug/disc after 24 hrs by disc diffusion method; format: functional, Salmonella enterica subsp. enterica serovar Typhimurium; settings: Salmonella enterica, read-out: DIZ
Listeria monocytogenes [8] = test: Antimicrobial activity against Listeria monocytogenes at 1000 ug/disc after 24 hrs by disc diffusion method; format: functional; settings: read-out: DIZ
Escherichia coli [9] = test: Antimicrobial activity against Escherichia coli after 24 hrs by microdilution method; format: functional
Procedure, shortened: (§3)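 Growth was judged by turbidity, and the MIC was taken as the minimum concentration giving the lowest growth. Amikacin served as reference.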

Escherichia coli [10] = test: Antimicrobial activity against Escherichia coli at 500 ug/disc after 24 hrs by disc diffusion method; format: functional; settings: read-out: DIZ
Staphylococcus aureus [11] = test: Antimicrobial activity against Staphylococcus aureus after 24 hrs by microdilution method; format: functional; procedure, shortened: as §3
Staphylococcus aureus [12] = test: Antimicrobial activity against methicillin-resistant Staphylococcus aureus strain 1 TB3G at 1000 ug/disc after 24 hrs by disc diffusion method; format: functional; settings: read-out: DIZ; procedure, shortened: as §1
Staphylococcus aureus [13] = test: Antimicrobial activity against Staphylococcus aureus at 500 ug/disc after 24 hrs by disc diffusion method; format: functional; settings: read-out: DIZ; procedure, shortened: as §1
Klebsiella pneumoniae [14] = test: Antimicrobial activity against Klebsiella pneumoniae after 24 hrs by microdilution method; format: functional; procedure, shortened: as §3
Staphylococcus aureus [15] = test: Antimicrobial activity against methicillin-resistant Staphylococcus aureus strain 2 TB4G at 500 ug/disc after 24 hrs by disc diffusion method; format: functional; settings: read-out: DIZ; procedure, shortened: as §1
A549 [16] = test: Cytotoxicity against human A549 cells after 48 hrs by MTT assay; format: functional, cell-based; settings: A549, 48 h
Procedure, shortened: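 A549 cells were kept in DMEM with 2 mM L-glutamine, 10% FBS, penicillin 50 IU/mL and streptomycin at 37 °C under 5% CO2. 1×10^4 cells per well were treated 24 h after seeding with compounds diluted in medium for 48 h. MTT (0.4 mg/mL in PBS) was added for 4 h in the dark, formazan was dissolved in DMSO for 4 h and absorbance read at 540 nm. Viability was expressed as % of untreated cells, and IC50 was derived.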

Salmonella typhimurium [17] = test: Antimicrobial activity against Salmonella Typhimurium at 500 ug/disc after 24 hrs by disc diffusion method; format: functional, Salmonella enterica subsp. enterica serovar Typhimurium; settings: Salmonella enterica, read-out: DIZ
Klebsiella pneumoniae [18] = test: Antimicrobial activity against Klebsiella pneumoniae at 500 ug/disc after 24 hrs by disc diffusion method; format: functional; settings: read-out: DIZ
Staphylococcus aureus [19] = test: Antimicrobial activity against methicillin-resistant Staphylococcus aureus strain 1 TB3G at 500 ug/disc after 24 hrs by disc diffusion method; format: functional; settings: read-out: DIZ; procedure, shortened: as §1
[20] = test system: Staphylococcus epidermidis; test: Antimicrobial activity against Staphylococcus epidermidis at 500 ug/disc after 24 hrs by disc diffusion method; format: functional; settings: read-out: DIZ
Bacillus subtilis [21] = test: Antimicrobial activity against Bacillus subtilis after 24 hrs by microdilution method; format: functional; procedure, shortened: as §3
[22] = test system: Staphylococcus epidermidis; test: Antimicrobial activity against Staphylococcus epidermidis at 1000 ug/disc after 24 hrs by disc diffusion method; format: functional; settings: read-out: DIZ
A549 [23] = test: Cytotoxicity against human A549 cells assessed as cell death at 2 ug after 48 hrs by MTT assay; format: functional; procedure, shortened: as §2
Salmonella typhimurium [24] = test: Antimicrobial activity against Salmonella Typhimurium after 24 hrs by microdilution method; format: functional, Salmonella enterica subsp. enterica serovar Typhimurium; settings: Salmonella enterica; procedure, shortened: as §3
Staphylococcus aureus [25] = test: Antimicrobial activity against methicillin-resistant Staphylococcus aureus strain 4 TB5G after 24 hrs by microdilution method; format: functional
Procedure, shortened: (§4)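 Growth was judged by turbidity. The MIC was taken as the lowest concentration giving the lowest growth.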

Listeria monocytogenes [26] = test: Antimicrobial activity against Listeria monocytogenes at 500 ug/disc after 24 hrs by disc diffusion method; format: functional; settings: read-out: DIZ
Staphylococcus aureus [27] = test: Antimicrobial activity against Staphylococcus aureus at 1000 ug/disc after 24 hrs by disc diffusion method; format: functional; settings: read-out: DIZ
A549 [28] = test: Cytotoxicity against human A549 cells assessed as cell death at 1 ug after 48 hrs by MTT assay; format: functional; procedure, shortened: as §2
[29] = test system: Staphylococcus epidermidis; test: Antimicrobial activity against Staphylococcus epidermidis after 24 hrs by microdilution method; format: functional; procedure, shortened: as §3
Staphylococcus aureus [30] = test: Antimicrobial activity against methicillin-resistant Staphylococcus aureus strain 4 TB5G at 1000 ug/disc after 24 hrs by disc diffusion method; format: functional; settings: read-out: DIZ; procedure, shortened: as §1
A549 [31] = test: Cytotoxicity against human A549 cells assessed as cell death at 10 ug after 48 hrs by MTT assay; format: functional; procedure, shortened: as §2
Listeria monocytogenes [32] = test: Antimicrobial activity against Listeria monocytogenes after 24 hrs by microdilution method; format: functional; procedure, shortened: as §3
Staphylococcus aureus [33] = test: Antimicrobial activity against methicillin-resistant Staphylococcus aureus strain 2 TB4G at 1000 ug/disc after 24 hrs by disc diffusion method; format: functional; settings: read-out: DIZ; procedure, shortened: as §1
Staphylococcus aureus [34] = test: Antimicrobial activity against methicillin-resistant Staphylococcus aureus strain 2 TB4G after 24 hrs by microdilution method; format: functional; procedure, shortened: as §4
Staphylococcus aureus [35] = test: Antimicrobial activity against methicillin-resistant Staphylococcus aureus strain 1 TB3G after 24 hrs by microdilution method; format: functional; procedure, shortened: as §4
Chymase = target: T1, Chymase (Homo sapiens, UniProt P23946); test: Inhibition of human chymase
T1 sequence (P23946 whole entry): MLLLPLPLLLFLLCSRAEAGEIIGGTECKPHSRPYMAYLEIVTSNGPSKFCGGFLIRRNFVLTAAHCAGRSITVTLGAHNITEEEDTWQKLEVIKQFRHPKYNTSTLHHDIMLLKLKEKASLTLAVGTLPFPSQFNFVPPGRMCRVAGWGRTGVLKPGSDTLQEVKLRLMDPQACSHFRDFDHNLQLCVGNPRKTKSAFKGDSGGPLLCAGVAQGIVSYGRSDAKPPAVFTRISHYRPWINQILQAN

Bacillus subtilis [36] = test: Antimicrobial activity against Bacillus subtilis at 1000 ug/disc after 24 hrs by disc diffusion method; format: functional; settings: read-out: DIZ
A549 [37] = test: Cytotoxicity against human A549 cells assessed as cell death at 25 ug after 48 hrs by MTT assay; format: functional; procedure, shortened: as §2
Staphylococcus aureus [38] = test: Antimicrobial activity against Staphylococcus aureus at 100 ug/disc after 24 hrs by disc diffusion method; format: functional; settings: read-out: DIZ
Listeria monocytogenes [39] = test: Antimicrobial activity against Listeria monocytogenes at 100 ug/disc after 24 hrs by disc diffusion method; format: functional; settings: read-out: DIZ
Staphylococcus aureus [40] = test: Antimicrobial activity against methicillin-resistant Staphylococcus aureus strain 1 TB3G at 100 ug/disc after 24 hrs by disc diffusion method; format: functional; settings: read-out: DIZ
[41] = test system: Staphylococcus epidermidis; test: Antimicrobial activity against Staphylococcus epidermidis at 100 ug/disc after 24 hrs by disc diffusion method; format: functional; settings: read-out: DIZ
Klebsiella pneumoniae [42] = test: Antimicrobial activity against Klebsiella pneumoniae at 100 ug/disc after 24 hrs by disc diffusion method; format: functional; settings: read-out: DIZ
Escherichia coli [43] = test: Antimicrobial activity against Escherichia coli at 100 ug/disc after 24 hrs by disc diffusion method; format: functional; settings: read-out: DIZ
Bacillus subtilis [44] = test: Antimicrobial activity against Bacillus subtilis at 100 ug/disc after 24 hrs by disc diffusion method; format: functional; settings: read-out: DIZ
Staphylococcus aureus [45] = test: Antimicrobial activity against methicillin-resistant Staphylococcus aureus strain 4 TB5G at 100 ug/disc after 24 hrs by disc diffusion method; format: functional, organism-based
Staphylococcus aureus [46] = test: Antimicrobial activity against methicillin-resistant Staphylococcus aureus strain 2 TB4G at 100 ug/disc after 24 hrs by disc diffusion method; format: functional; settings: read-out: DIZ
Salmonella typhimurium [47] = test: Antimicrobial activity against Salmonella Typhimurium at 100 ug/disc after 24 hrs by disc diffusion method; format: functional, Salmonella enterica subsp. enterica serovar Typhimurium; settings: Salmonella enterica, read-out: DIZ

CC(C)CC(=O)OC(c1ccccc1)c1cc(O)c(C(=O)O)c(=O)[nH]1 (racemic)
zone of inhibition at 500 µg/disc (Bacillus subtilis [1]): 7 mm | zone of inhibition at 500 µg/disc (Staphylococcus aureus [2]): 6 mm | Activity (A549 [3]): 44% | zone of inhibition at 1000 µg/disc (Escherichia coli [4]): 15 mm | IC50 [5]: 4.5 µg/mL (≈ 13 µM) | zone of inhibition at 1000 µg/disc (Klebsiella pneumoniae [6]): 21 mm | zone of inhibition at 1000 µg/disc (Salmonella typhimurium [7]): 20 mm | zone of inhibition at 1000 µg/disc (Listeria monocytogenes [8]): 20 mm | MIC (Escherichia coli [9]): 50 µg/mL (≈ 145 µM) | zone of inhibition at 500 µg/disc (Escherichia coli [10]): 8 mm | MIC (Staphylococcus aureus [11]): > 100 µg/mL | zone of inhibition at 1000 µg/disc (Staphylococcus aureus [12]): 10 mm | zone of inhibition at 500 µg/disc (Staphylococcus aureus [13]): 7 mm | MIC (Klebsiella pneumoniae [14]): 50 µg/mL (≈ 145 µM) | zone of inhibition at 500 µg/disc (Staphylococcus aureus [15]): 7 mm | IC50 (A549 [16]): 11 µM | zone of inhibition at 500 µg/disc (Salmonella typhimurium [17]): 9 mm | zone of inhibition at 500 µg/disc (Klebsiella pneumoniae [18]): 12 mm | zone of inhibition at 500 µg/disc (Staphylococcus aureus [19]): 5 mm | zone of inhibition at 500 µg/disc [20]: 8 mm | MIC (Bacillus subtilis [21]): 25 µg/mL (≈ 72.4 µM) | zone of inhibition at 1000 µg/disc [22]: 17 mm | Activity (A549 [23]): 21.53% | MIC (Salmonella typhimurium [24]): > 100 µg/mL | MIC (Staphylococcus aureus [25]): > 100 µg/mL | zone of inhibition at 500 µg/disc (Listeria monocytogenes [26]): 11 mm | zone of inhibition at 1000 µg/disc (Staphylococcus aureus [27]): 15 mm | Activity (A549 [28]): 7.07% | MIC [29]: > 100 µg/mL | zone of inhibition at 1000 µg/disc (Staphylococcus aureus [30]): 12 mm | Activity (A549 [31]): 71.07% | MIC (Listeria monocytogenes [32]): 50 µg/mL (≈ 145 µM) | zone of inhibition at 1000 µg/disc (Staphylococcus aureus [33]): 12 mm | MIC (Staphylococcus aureus [34]): > 100 µg/mL | MIC (Staphylococcus aureus [35]): > 100 µg/mL | IC50 (Chymase): 1.22 µM | zone of inhibition at 1000 µg/disc (Bacillus subtilis [36]): 13 mm | Activity (A549 [37]): 81.53%

NCC[C@H](O)C(=O)N[C@@H]1C[C@H](N)[C@@H](O[C@H]2O[C@H](CN)[C@@H](O)[C@H](O)[C@H]2O)[C@H](O)[C@H]1O[C@H]1O[C@H](CO)[C@@H](O)[C@H](N)[C@H]1O [AMIKACIN]
MIC (Escherichia coli [9]): 6 µg/mL (≈ 10.2 µM) | MIC (Staphylococcus aureus [11]): 50 µg/mL (≈ 85.4 µM) | MIC (Klebsiella pneumoniae [14]): 6 µg/mL (≈ 10.2 µM) | zone of inhibition at 100 µg/disc (Staphylococcus aureus [38]): 20 mm | zone of inhibition at 100 µg/disc (Listeria monocytogenes [39]): 20 mm | zone of inhibition at 100 µg/disc (Staphylococcus aureus [40]): 17 mm | zone of inhibition at 100 µg/disc [41]: 22 mm | zone of inhibition at 100 µg/disc (Klebsiella pneumoniae [42]): 21 mm | zone of inhibition at 100 µg/disc (Escherichia coli [43]): 22 mm | MIC (Bacillus subtilis [21]): 6 µg/mL (≈ 10.2 µM) | zone of inhibition at 100 µg/disc (Bacillus subtilis [44]): 21 mm | diameter of the inhibition zone (DIZ) (Staphylococcus aureus [45]): inactive | MIC (Salmonella typhimurium [24]): 12 µg/mL (≈ 20.5 µM) | MIC (Staphylococcus aureus [25]): > 100 µg/mL | MIC [29]: 12 µg/mL (≈ 20.5 µM) | MIC (Listeria monocytogenes [32]): 6 µg/mL (≈ 10.2 µM) | MIC (Staphylococcus aureus [34]): > 100 µg/mL | zone of inhibition at 100 µg/disc (Staphylococcus aureus [46]): 19 mm | MIC (Staphylococcus aureus [35]): > 100 µg/mL | zone of inhibition at 100 µg/disc (Salmonella typhimurium [47]): 19 mm
